# According to ChEMBL document CHEMBL1125034, “Design and synthesis of 4H-3,1-benzoxazin-4-ones as potent alternate substrate inhibitors of human leukocyte elastase” (J Med Chem, 1990):
# Assays:
# [1] = Alkaline hydrolysis rate of the compound; format: ADME
# Procedure, shortened: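 Alkaline hydrolysis rate constants measured at several pH values at 25 °C. Loss of the long-wavelength UV chromophore (λmax typically 300-345 nm) was followed by spectrophotometer.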
# Neutrophil elastase = target: T1, Neutrophil elastase (Homo sapiens, UniProt P08246); experiment: Inhibition of human leukocyte elastase
# T1 sequence (P08246 whole entry): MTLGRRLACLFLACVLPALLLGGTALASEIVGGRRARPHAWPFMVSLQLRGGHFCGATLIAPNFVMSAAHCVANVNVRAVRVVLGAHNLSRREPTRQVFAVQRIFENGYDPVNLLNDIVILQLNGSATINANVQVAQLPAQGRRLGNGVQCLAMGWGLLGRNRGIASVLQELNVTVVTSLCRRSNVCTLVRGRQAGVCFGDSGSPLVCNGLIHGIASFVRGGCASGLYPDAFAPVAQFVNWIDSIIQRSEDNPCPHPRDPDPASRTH
# [2] = Partition coefficient (logD7.4); format: physicochemical; settings: octanol/water, pH 7.4
SMILES,Log kOH- [1],Ki (Neutrophil elastase) [nM],logD [2]
CCC(C)Nc1nc2ccccc2c(=O)o1 (stereo not drawn),0.92,43.7,
Cc1nc2cccc(C)c2c(=O)o1,0.85,1000,
COc1cccc2nc(C)oc(=O)c12,0.83,14500,
Cc1cccc2nc(NCC(C)(C)C)oc(=O)c12,,240,
CCNc1nc2ccccc2c(=O)o1,,52.5,
CN(C)c1ccc(CNc2nc3ccccc3c(=O)o2)cc1,1.81,2000,
CCc1cccc2nc(C)oc(=O)c12,0.73,120,
O=c1oc(CBr)nc2ccccc12,2.06,955,
CCc1cc(OC)cc2nc(NC(C)C)oc(=O)c12,-0.6,11,
CCN(CC)c1nc2c(C)ccc(C)c2c(=O)o1,,105,
Nc1cccc(CNc2nc3ccccc3c(=O)o2)c1,1.18,1580,
Cc1cccc2nc(N(C(C)C)C(C)C)oc(=O)c12,,398,
Cc1ccccc1CNc1nc2ccccc2c(=O)o1,1.01,2820,
CCOC(=O)CSc1nc2ccccc2c(=O)o1,2.93,72.4,
COc1cc2nc(SCc3c[nH]c4ccccc34)oc(=O)c2cc1OC,,12900,
CCSc1nc2ccc(C)cc2c(=O)o1,1.95,170,
Cc1cccc2c(=O)oc(NCc3ccccc3)nc12,0.92,2000,
CC(C)COC(=O)N(C)c1nc2ccccc2c(=O)o1,2.21,2.69,
CCN(CC)c1ccc2c(=O)oc(NC(C)C)nc2c1,-0.99,5500,
Nc1nc2ccccc2c(=O)o1,0.53,,
COc1nc2cccc(C)c2c(=O)o1,,10,
CCCCCNc1nc2cccc(C)c2c(=O)o1,,3390,
CCCCNc1nc2c(C)cccc2c(=O)o1,0.86,407,

SMILES,Log kOH- [1],Ki (Neutrophil elastase) [nM],logD [2]
CCc1cccc2nc(N[C@@H](CC(C)C)C(=O)OC)oc(=O)c12,0.48,12,
COC(=O)[C@@H](NC(=O)[C@H](C)Nc1nc2ccccc2c(=O)o1)C(C)C,,182,
CCc1cccc2nc(N(C(C)C)C(C)C)oc(=O)c12,,70.8,
CCOC(=O)CNc1nc2ccccc2c(=O)o1,1.4,64600,
O=c1oc(SCc2ccccc2)nc2cc3ccccc3cc12,,257,
CCc1cccc2nc(NC(C)C)oc(=O)c12,0.31,,
O=c1oc(C(F)(F)C(F)(F)C(F)(F)F)nc2ccccc12,3.27,91.2,
CC(C)Sc1nc2ccccc2c(=O)o1,,7.76,
COc1cccc2nc(C(F)(F)F)oc(=O)c12,3.54,417,
Cc1cccc2c(=O)oc(NC(C)C)nc12,0.69,589,
CCC(C)(C)Nc1nc2ccccc2c(=O)o1,,155,
O=c1oc(-c2ccco2)nc2ccccc12,1.94,1780,
CCN(CC)c1nc2ccccc2c(=O)o1,,372,
CNc1nc2c(C)cccc2c(=O)o1,,97700,
CCOc1nc2cccc(C(C)C)c2c(=O)o1,0.96,0.0708,
CCNc1ccc2c(=O)oc(NC(C)C)nc2c1,,692,2.4
CCSc1nc2cc(CC)ccc2c(=O)o1,1.66,20.9,
CCSc1nc2ccc(N(C)C)cc2c(=O)o1,1.76,339,
Cc1cccc2nc(NC3CCCC3)oc(=O)c12,,200,
CC(C)COc1nc2ccccc2c(=O)o1,1.83,11.5,
O=c1oc(N2CCCCC2)nc2ccccc12,,646,3
COc1cc2nc(C)oc(=O)c2cc1OC,0.53,832000,
CCSc1nc2cccc(CC)c2c(=O)o1,1.37,,

SMILES,Log kOH- [1],Ki (Neutrophil elastase) [nM],logD [2]
COC(=O)[C@H](CC(C)C)NC(=O)[C@H](CC(C)C)Nc1nc2cc(C)cc(C)c2c(=O)o1,,39.8,
CCCCN(CCCC)c1nc2cccc(C)c2c(=O)o1,,363,
COc1cc2nc(SC/C=C/c3ccccc3)oc(=O)c2cc1OC,,6920,
CCOc1nc2c(C)ccc(C)c2c(=O)o1,,0.0955,
O=c1oc(Cc2ccccc2)nc2ccccc12,,3630,
CC(C)(C)c1nc2ccccc2c(=O)o1,1.38,8910,
O=c1oc(OCc2ccccc2)nc2ccccc12,1.99,56.2,
CCOc1nc2cccc(C)c2c(=O)o1,1.31,0.115,
CC(=O)N(C)c1nc2ccccc2c(=O)o1,2.57,5.75,
CC(C)Nc1nc2cc(N)ccc2c(=O)o1,-0.46,776,
COC(=O)[C@@H](CC(C)C)NC(=O)[C@@H](CC(C)C)Nc1nc2cc(C)cc(C)c2c(=O)o1,,102,
Cc1cccc2nc(NCCC(C)C)oc(=O)c12,,1550,
CCCOc1cc(CC)c2c(=O)oc(NC(C)C)nc2c1,,21.4,
O=c1oc(N2CCOCC2)nc2ccccc12,1.5,708,
CCCCCCCCNc1nc2ccccc2c(=O)o1,0.03,31600,
COc1cc2nc(OCc3ccccc3)oc(=O)c2cc1OC,0.97,933,
Cc1cccc2nc(N)oc(=O)c12,-0.05,,
CCCc1nc2ccccc2c(=O)o1,,2880,
CCOC(=O)Nc1ccc2c(=O)oc(OCC)nc2c1,1.46,17.8,
Cc1cccc2nc(Nc3ccccc3)oc(=O)c12,,110,
CCCNc1nc2ccccc2c(=O)o1,,,2.4
Cc1ccc(C)c2c(=O)oc(NC(C)C)nc12,0.2,6.61,
CSc1nc2ccccc2c(=O)o1,2.16,20.9,

SMILES,Log kOH- [1],Ki (Neutrophil elastase) [nM],logD [2]
O=c1oc(C(F)(F)C(F)(F)F)nc2ccccc12,,110,
C[C@H](N)C(=O)c1nc2ccccc2c(=O)o1,1.76,759,
O=c1oc(N2CCCC2)nc2ccccc12,0.97,1910,
CCOc1nc2cccc(CBr)c2c(=O)o1,1.93,0.0676,
CCSc1nc2cc3ccccc3cc2c(=O)o1,2.54,72.4,
C[C@H](NC(=O)[C@@H]1CCCN1c1nc2ccccc2c(=O)o1)C(N)=O,,234,
O=c1oc(-c2cccc([N+](=O)[O-])c2)nc2ccccc12,1.82,4370,
CCc1cc(N(C)C)cc2nc(NC(C)C)oc(=O)c12,-1.88,110,
CC(C)[C@H](NC(=O)C1CCCN1c1nc2ccccc2c(=O)o1)C(N)=O (stereo partly drawn),,468,
CCCCNc1nc2cccc(C)c2c(=O)o1,0.41,,
Cc1cccc2ncoc(=O)c12,1.38,219,
CCOc1nc2cccc(CC)c2c(=O)o1,1.17,0.0427,
CCOc1nc2ccccc2c(=O)o1,1.91,6.46,
Cc1ccc2nc(C(F)(F)F)oc(=O)c2c1,3.23,513,
CCc1cccc2nc(N)oc(=O)c12,-0.08,,
Cc1cccc2nc(CBr)oc(=O)c12,1.58,151,
CCCCN(C(C)=O)c1nc2ccccc2c(=O)o1,2.48,10,
CCOc1nc2cc(OC)cc(C)c2c(=O)o1,,0.398,
CCOc1nc2cc(N)ccc2c(=O)o1,0.2,5.75,
Cc1cccc2c(=O)oc(SCc3ccccc3)nc12,,110,
CCOC(=O)C(Cc1ccccc1)Nc1nc2ccccc2c(=O)o1 (stereo not drawn),,1200,
CCCCN(CCCC)c1nc2cccc(CC)c2c(=O)o1,,178,
